From ChEMBL document CHEMBL1765089, “A class of 5-benzylidene-2-phenylthiazolinones with high potency as direct 5-lipoxygenase inhibitors” (J Med Chem, 2011)
pIC50: −log10 of the molar value.

Tests used:
[1] = molecular target: T1, Polyunsaturated fatty acid 5-lipoxygenase (Homo sapiens, UniProt P09917); test: Inhibition of 5-lipoxygenase in human polymorphonuclear leukocytes assessed as inhibition of LTB4 production preincubated for 15 mins measured after 10 mins by HPLC method; type: cell-based; settings: pooled result: one value given for 2 cell lines, strains, targets or settings
T1 sequence (P09917 whole entry): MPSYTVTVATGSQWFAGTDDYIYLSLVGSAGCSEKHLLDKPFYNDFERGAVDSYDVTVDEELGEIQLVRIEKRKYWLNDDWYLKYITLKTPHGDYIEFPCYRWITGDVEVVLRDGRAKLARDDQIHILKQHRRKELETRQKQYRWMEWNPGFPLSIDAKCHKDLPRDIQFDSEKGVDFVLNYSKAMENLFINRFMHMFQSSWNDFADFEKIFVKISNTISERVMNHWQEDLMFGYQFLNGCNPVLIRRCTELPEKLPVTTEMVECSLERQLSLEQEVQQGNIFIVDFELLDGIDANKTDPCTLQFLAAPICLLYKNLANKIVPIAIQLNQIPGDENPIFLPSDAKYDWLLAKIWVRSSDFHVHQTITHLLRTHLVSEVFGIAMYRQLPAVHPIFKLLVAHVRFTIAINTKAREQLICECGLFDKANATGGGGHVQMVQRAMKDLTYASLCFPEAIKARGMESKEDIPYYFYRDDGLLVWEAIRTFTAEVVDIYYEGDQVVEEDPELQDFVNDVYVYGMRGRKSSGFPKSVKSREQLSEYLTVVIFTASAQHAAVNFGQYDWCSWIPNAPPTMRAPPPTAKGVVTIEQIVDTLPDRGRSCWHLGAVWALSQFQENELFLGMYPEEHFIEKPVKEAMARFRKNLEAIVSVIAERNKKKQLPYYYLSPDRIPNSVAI
Summary of the method: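 Isolated intact human polymorphonuclear leukocytes were preincubated with compound, then stimulated with 2.5 μM ionophore A23187 plus exogenous arachidonic acid (20 μM) to bypass cPLA₂ substrate supply. Three increasing concentrations were tested in three to five independent experiments and normalized to DMSO control. IC₅₀ was read by linear interpolation around 50% activity, reported as mean with SEM.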

[2] = molecular target: T1, Polyunsaturated fatty acid 5-lipoxygenase; test: Inhibition of 5-lipoxygenase in S100 supernatant assessed as inhibition of (5(S)-hydroperoxy-6-trans-8,11,14-cis-eicosatetraenoic acid production preincubated for 15 mins measured after 10 mins by HPLC method
Summary of the method: (§1)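 Cell-free assay using the 100000g supernatant (S100) of human PMNL homogenates. Samples were preincubated with compound, then 5-LO product formation was started with 1 mM CaCl₂ plus 20 μM arachidonic acid. Three increasing concentrations were tested in three to five independent experiments and normalized to DMSO control. IC₅₀ was estimated by linear interpolation around 50% activity.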

[3] = molecular target: T1, Polyunsaturated fatty acid 5-lipoxygenase; test: Inhibition of 5-lipoxygenase in S100 supernatant assessed as inhibition of LTB4 production preincubated for 15 mins measured after 10 mins by HPLC method; summary of the method: as §1
[4] = molecular target: T1, Polyunsaturated fatty acid 5-lipoxygenase; test: Inhibition of 5-lipoxygenase
[5] = molecular target: T2, Polyunsaturated fatty acid 5-lipoxygenase (Homo sapiens) (UniProt P09917); test: Inhibition of 5-lipoxygenase in human polymorphonuclear leukocytes assessed as residual activity at 30 uM relative to control; type: cell-based
T2 sequence (whole entry): T1 sequence (P09917 whole entry)
Summary of the method: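 Intact isolated human PMNL were preincubated with compound, then 5-LO product formation was elicited with 2.5 μM A23187 and 20 μM exogenous arachidonic acid. Activity was expressed relative to DMSO control.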

[6] = molecular target: T2, Polyunsaturated fatty acid 5-lipoxygenase (Homo sapiens); test: Inhibition of 5-lipoxygenase in S100 supernatant assessed as residual activity at 30 uM relative to control
Summary of the method: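 PMNL homogenate 100000g supernatant (S100) was preincubated with compound, then stimulated with 1 mM CaCl₂ and 20 μM arachidonic acid. 5-LO product formation was expressed relative to DMSO control.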

Row | pIC50 [1] | pIC50 [2] | pIC50 [3] | pIC50 [4] | Activity [5] [%] | Activity [6] [%] | SMILES
1 | 6.24 | 6.52 | 6.52 | – | – | – | Cc1ccc(C2=NC(=O)/C(=C/c3cccc(Cl)c3)S2)cc1
2 | 6.19 | 6.52 | 6.52 | – | – | – | COc1cc(Cl)cc(/C=C2\SC(c3ccccc3)=NC2=O)c1O
3 | 6.40 | 6.96 | 6.96 | – | – | – | O=C1N=C(c2ccc(Cl)cc2)S/C1=C\c1ccc(O)cc1
4 | – | – | – | < 5.00 | – | – | C/C(=C1/SC(O)=NC1=O)c1cc(-c2ccccc2)c(O)c(-c2ccccc2)c1
5 | 5.61 | 6.40 | 6.40 | – | – | – | COc1ccc(/C=C2\SC(c3ccc(C)cc3)=NC2=O)c(OC)c1OC
6 | 5.02 | 5.52 | 5.52 | – | – | – | COc1cc(/C=C2\SC(c3ccccc3)=NC2=O)cc(Cl)c1O
7 | 6.42 | 6.89 | 6.89 | – | – | – | COc1ccc(/C=C2\SC(c3cccc(C(C)=O)c3)=NC2=O)cc1
8 | 6.40 | 6.64 | 6.64 | – | – | – | Cc1ccc(C2=NC(=O)/C(=C/C=C/c3ccccc3)S2)cc1
9 | 5.70 | 6.30 | 6.30 | – | – | – | CCOc1ccc(/C=C2\SC(c3ccccc3)=NC2=O)cc1
10 | 6.55 | 7.05 | 7.05 | – | – | – | COc1ccc(/C=C2\SC(c3ccc(Cl)cc3)=NC2=O)cc1
11 | 5.54 | 5.90 | 5.90 | – | – | – | CCOc1cc(/C=C2\SC(c3ccc(C)cc3)=NC2=O)cc(Cl)c1O
12 | 5.77 | 6.19 | 6.19 | – | – | – | COc1ccc(/C=C2\SC(c3ccc(O)cc3)=NC2=O)cc1
13 | 5.36 | 5.52 | 5.52 | – | – | – | COc1cc(/C=C2\SC(c3ccccc3)=NC2=O)cc([N+](=O)[O-])c1O
14 | 6.62 | 6.92 | 6.92 | – | – | – | COc1ccc(/C=C2\SC(c3cccc(F)c3)=NC2=O)cc1
15 | 6.46 | 6.89 | 6.89 | – | – | – | COc1ccc(OC)c(/C=C2\SC(c3ccc(C)cc3)=NC2=O)c1
16 | 5.71 | 6.20 | 6.20 | – | – | – | COc1ccc(/C=C2\SC(c3ccc(N)cc3)=NC2=O)cc1
17 | 6.49 | 5.40 | 5.40 | – | – | – | COc1ccc(/C=C2\SC(c3ccc(OC)cc3)=NC2=O)cc1

Row | pIC50 [1] | pIC50 [2] | pIC50 [3] | pIC50 [4] | Activity [5] [%] | Activity [6] [%] | SMILES
18 | < 4.52 | < 4.52 | < 4.52 | – | > 60 | > 60 | Cc1ccc(/C=C2\SC(Nc3ccc4ccccc4c3)=NC2=O)cc1
19 | 6.28 | 6.82 | 6.82 | – | – | – | COc1ccc(/C=C2\SC(c3ccccc3)=NC2=O)cc1
20 | 6.07 | 6.24 | 6.24 | – | – | – | COC(=O)COc1ccc(C2=NC(=O)/C(=C/c3ccc(OC)cc3)S2)cc1
21 | < 4.52 | < 4.52 | < 4.52 | – | > 60 | > 60 | COc1ccc(/C=C2\SC(N3CCCC3)=NC2=O)cc1
22 | 5.37 | 6.52 | 6.52 | – | – | – | O=C1N=C(c2ccccc2)S/C1=C\c1c2ccccc2cc2ccccc12
23 | 6.04 | 6.52 | 6.52 | – | – | – | CC(C)(C)c1ccc(/C=C2\SC(c3ccccc3)=NC2=O)cc1
24 | 6.26 | 6.96 | 6.96 | – | – | – | COc1ccc(/C=C2\SC(c3ccc(C(C)=O)cc3)=NC2=O)cc1
25 | 5.68 | 6.72 | 6.72 | – | – | – | COC(=O)COc1ccc(/C=C2\SC(c3ccc(C)cc3)=NC2=O)cc1
26 | < 5.00 | 5.57 | 5.57 | – | – | – | COc1cc(/C=C2\SC(c3ccc(C)cc3)=NC2=O)cc(Cl)c1O
27 | 6.14 | 6.46 | 6.46 | – | – | – | Cc1ccc(C2=NC(=O)/C(=C/c3ccccc3)S2)cc1
28 | 4.92 | 4.85 | 4.85 | – | – | – | CCCOc1ccc(/C=C2\SC(N3CCCCCC3)=NC2=O)cc1
29 | 6.10 | 5.89 | 5.89 | – | – | – | COc1cccc(/C=C2\SC(c3ccc(C)cc3)=NC2=O)c1O
30 | 4.52 | < 4.52 | < 4.52 | – | > 60 | > 60 | O=C1/C(=C/C=C/c2ccco2)S/C(=N\c2ccccc2)N1c1ccccc1
31 | 5.69 | 6.01 | 6.01 | – | – | – | COc1ccc(/C=C2\SC(c3ccc(C)cc3)=NC2=O)c(OC)c1
32 | 6.18 | 6.52 | 6.52 | – | – | – | COc1ccc(/C=C2\SC(c3ccc(C)cc3)=NC2=O)cc1
33 | 6.32 | 6.27 | 6.27 | – | – | – | COc1cccc(/C=C2\SC(c3ccccc3)=NC2=O)c1O
34 | 4.70 | < 4.52 | < 4.52 | – | > 60 | > 60 | CN(C)c1ccc(/C=C2\SC(N3CCCCC3)=NC2=O)cc1

Row | SMILES | pIC50 [1] | pIC50 [2] | pIC50 [3] | pIC50 [4] | Activity [5] [%] | Activity [6] [%]
35 | O=C1N=C(Nc2ccccc2)S/C1=C\c1ccccc1 | < 4.52 | < 4.52 | < 4.52 | – | > 60 | > 60
